Source: PubChem (several laboratories)
NF-kB neuron act – activators of NF-kB expression in neurons, primary screen, cell-based, HTS; hit rate 1.6% among 190,000; fold change at 12.5 µM; human neuronal cells, NF-kB reporter expression; hits give high values; in the data active = fold change above about 3.3
STAT1 act – STAT1 signaling activators, primary screen, cell-based, HTS, luciferase reporter | activation (% of control), % at 5.5 µM | AID 932, 2007 | NIH 3T3 STAT1-luciferase reporter, IFN-gamma, luminescence; 100% = IFN-gamma alone, no compound | hit rate 2.6% among 200,000;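 active = activation above the screen-wide mean activation plus 3 SD, cut at about 130% in these data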;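 note: raw ratio to IFN-gamma control signal so 100% means no change and 0% no light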
STAT3 blocker – IL-6 driven STAT3 reporter inhibitors, primary screen, U3A cells, luciferase, luminescence, MLSCN library; IL-6 STAT3-luciferase reporter; host cell line lacks STAT1; inhibition, % at 5.5 µM; hit rate 0.89% among 190,000;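 active = inhibition above the mean inhibition across all screened compounds plus 3 SD, cut at about 44% in these data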;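 note: 0% = DMSO only wells and 100% = 100 µM nifuroxazide control wells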
APP 5'UTR act – activators of APP 5'UTR luciferase reporter, primary screen, SH-SY5Y cells; SH-SY5Y APP 5'UTR luciferase reporter, luminescence; zero percent = DMSO vehicle wells; activation, % at 2 µM; hit rate 1% among 190,000; AID 1276, 2008;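 active = activation above a set limit, based on mean plus 3 SD of controls, cut at about 140% in these data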
STAT3 act – IL-6 driven STAT3 reporter potentiators, primary screen, U3A cells, luciferase, luminescence, MLSCN library. IL-6 STAT3-luciferase reporter; 100% = signal with IL-6 EC80 alone. activation (% of control), % at 5.6 µM. hit rate 0.91% among 190,000;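 active = activation above the screen-wide mean of compound activation plus 3 SD, cut at about 130% in these data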;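 note: 0% = background luminescence of wells with medium and substrate only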
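Test system: STAT3-luciferase reporter U3A cells; Detection: reporter luminescence signal; Times: 1 h compound pre-exposure, 6 h IL-6 stimulation, 37 °C; Benchmarks: IL-6-only high control; Also added: IL-6 stimulus at 33 ng/mL final.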
STAT1 inh – STAT1 signaling inhibitors, primary screen, cell-based, HTS, luciferase reporter. hit rate 0.35% among 200,000. NIH 3T3 STAT1-luciferase reporter, IFN-gamma, luminescence. inhibition, % at 5.5 µM;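 active = inhibition above a set limit, the mean inhibition across all tested compounds plus 3 SD, cut at about 34% in these data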;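 note: 0% = IFN-gamma with DMSO and 100% = IFN-gamma with 300 µM nifuroxazide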
The depositor's hits bear a star; . = no result given. Sampled rows, rich in hits. Any-hit rate of the full collection: about 4.9%.

SMILES	NF-kB neuron act	STAT1 act	STAT3 blocker	APP 5'UTR act	STAT3 act	STAT1 inh
Cc1ccccc1Nc1nc2ccccc2s1	5.6*	143*	-12	89	106	-47
Cn1cccc1/C=C1\SC(=O)N(c2ccc(O)cc2)C1=O	1.6	114	9	13	91	-15
COC(=O)c1sc2nc3c(cc2c1N)COC(C)(C)C3	4.2*	142*	3	-11	98	-48
Nc1ccccc1C(=O)/C=C/c1ccc2c(c1)OCO2	7.2*	110	-2	129	99	-11
Nc1ccccc1SCc1cn2ccccc2n1	1	146*	10	88	95	-50
NC(=O)c1ncc(C(F)(F)F)cc1Oc1cccnc1	1.1	100	5	-13	100	0
COc1ccc(NC(=O)N/C=C/c2ccc(Cl)cc2)cc1	1.1	118	15	16	91	-21
Cc1nn2c3ccccc3nc2c2ccccc12	1.1	115	-41	-6	134*	-21
O=C(COc1ccc(Cl)cc1)Nc1ccc(Cl)cn1	1.1	106	5	40	96	-7
O=C(N/N=C/c1cccs1)C(=O)N1CCCC1	.	112	9	13	97	-13
Cc1ccc(-n2nc3c(n2)/C(=N/O)CC/C3=N\O)cc1	4.7*	130*	10	86	91	-33
CC1=C(C)/C(=N\OS(=O)(=O)c2ccc(C)cc2)C=CC1=O	1.9	99	-10	-90	112	2
Cc1nn(Cc2ccccc2)c(Cl)c1C(=O)NCc1ccc(C)n1C	1.1	101	-2	8	108	-1
OC(CN1CCN(c2cccc(C(F)(F)F)c2)CC1)c1c[nH]c2ccccc12 (stereo not drawn)	0.93	94	-38	-1	135*	7
CCCCCCCOc1ccc(OC(=O)c2ccncc2)cc1	8.6*	97	23	-3	81	-1
Cc1ccc(-n2ncc(N(C)C)c(Cl)c2=O)cc1	2.6	132*	21	119	86	-36
COc1ccc(C(=O)C2CCN(C(=S)Nc3ccc(F)cc3)CC2)cc1	1.1	91	6	-13	96	8
O=C(O)/C(=C\c1ccc(Cl)cc1)c1ccc(F)cc1	1.3	104	7	17	96	-5
CC1(C)CC(=O)C2=C(C1)OC(N)=C(C#N)C2c1cc2c(cc1[N+](=O)[O-])OCO2 (stereo not drawn)	1	101	-19	-1	113	-1
Cc1cc(N/C=C/C(=O)c2cccs2)ccc1F	7.6*	122	-14	178*	119	-26
Cc1cccc2[nH]c(-c3ccc(NC(=O)c4ccco4)cc3)nc12	2.1	130*	4	102	101	-33
O=C(Nc1ccccc1)ON=C1CCCC1	1.7	104	13	9	92	-4
CCNC(=O)c1ccc(C23CC4CC(CC(C4)C2)C3)o1	1	105	4	10	98	-8
CCSc1nnc(NC(=O)c2ccccc2C)s1	2.4	138*	6	56	101	-44
Cc1cc(C(=O)COC(=O)C2COc3ccccc3O2)c(C)n1CC1CCCO1 (stereo not drawn)	1.3	99	6	12	100	1
SMILES	NF-kB neuron act	STAT1 act	STAT3 blocker	APP 5'UTR act	STAT3 act	STAT1 inh
Cc1cc(C(=O)NC(=S)Nc2ccccc2N2CCCC2)ccc1[N+](=O)[O-]	0.97	104	-14	1	107	-4
O=C(Nc1ccccc1)c1cc(N2CCOCC2)nc2ccccc12	1.1	106	-16	0	114	-7
CCN(CC)CC(=O)NCc1cc(-c2ccc(OC)cc2)no1	0.95	102	3	2	101	-2
Cc1cccc(NC(=O)Nc2ccc([N+](=O)[O-])cc2)n1	1.1	134*	12	15	90	-36
O=C(O)C1CC=CCC1C(=O)Nc1ccccc1 (stereo not drawn)	1.1	105	14	15	94	-5
c1ccc(CCc2nc(-c3ccccc3)no2)cc1	1.8	134*	12	18	93	-37
CCOc1ccc(N=C(/C(C(=O)C(=O)N2CCOCC2)=C(\O)c2ccccc2)c2ccccc2)cc1	2.1	139*	9	88	96	-44
O=C(CCCN1C(=O)/C(=C/c2cccc(Br)c2)SC1=S)Nc1cccnc1	3.4*	92	8	-3	98	7
COc1ccc(NC(=O)CCc2nc(-c3ccccc3F)no2)cc1	1.1	99	3	0	101	1
CCOc1ccc(Nc2oc(-c3ccc(Cl)cc3)nc2C#N)cc1	2.7	106	10	7	95	-6
Cc1ccc(/C=N/Nc2ccc(Cl)c(C(=O)O)c2)s1	8*	143*	-31	166*	129	-49
Cc1ccccc1-c1noc(-c2ccc(O)cc2)n1	7.7*	140*	17	156*	94	-44
COCCN(C(=S)Nc1c(C)cc(C)cc1C)C(C)c1cccs1 (stereo not drawn)	0.92	89	-4	6	106	10
Cc1ccccc1-c1nnc(-c2ccc(Cl)cc2)o1	4.1*	138*	-11	-7	109	-49
CC1(C)CC(NC(=S)Nc2ccc(S(N)(=O)=O)cc2)CC(C)(C)N1	1	98	8	6	97	4
COc1ccc(CN=C2Nc3ccccc3CS2)cc1	6.7*	126	10	200*	97	-28
CCCC(O)(CCC)C(=O)NN(C(=O)CCl)c1ccccc1	7.2*	104	-9	-1	106	-5
Cc1csc(SCC(=O)Nc2ccc3c(c2)OCCO3)n1	1.6	132*	13	37	93	-39
COc1ccccc1-c1cc(C(F)(F)F)nc(S(=O)(=O)CCCC(=O)NC(C)C)n1	0.92	79	11	5	93	23
CC(=O)Nc1ccc(CN2CCc3c([nH]c4ccccc34)C2c2ccccn2)cc1 (stereo not drawn)	1.1	96	-25	23	127	4
O=c1c(Cl)c(N2CCOCC2)cnn1-c1nc2ccccc2[nH]1	1.3	136*	28	104	83	-42
CCc1ccc(-c2ccc(C(=O)C(F)(F)F)[nH]2)cc1	4.5*	124	-7	179*	106	-26
CCN(CC)c1ccc(/C=N/NC(=O)Nc2nonc2N)cc1	1.2	115	-21	-10	119	-17
